# The source made the active and inactive calls. No cut-off for these calls is given here.
# Key:
# PC-3 [1] = assay: Induction of mitochondria fragmentation in human PC3 cells at 1 uM after 10 to 40 mins by fluorescence microscopy; assay type: functional, cell-based
# Method in brief: (§1)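 Live cells were treated with 1 μM Bodipy conjugates for at least 40 min and then co-stained with MitoTracker Red FM (100 nM, 10 min). Imaging by fluorescence microscopy assessed colocalisation with the green signal and the state of the mitochondrial network.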
# LNCaP [2] = assay: Cytotoxicity against human LNCAP cells after 24 hrs by WST-1 assay; assay type: functional, cell-based
# Method in brief: (§2)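 Dark cytotoxicity (no light exposure) by WST-1 tetrazolium-to-formazan conversion reflecting metabolic activity; compounds tested at concentrations up to 50 μM for 24, 48 or 72 h; IC50 taken as concentration giving 50% inhibition of cell viability.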
# LNCaP [3] = assay: Cytotoxicity against human LNCAP cells after 48 hrs by WST-1 assay; assay type: functional, cell-based; method in brief: as §2
# LNCaP [4] = assay: Cytotoxicity against human LNCAP cells after 72 hrs by WST-1 assay; assay type: functional, cell-based; method in brief: as §2
# [5] = Cytotoxicity against human PC3 cells after 24 hrs by WST-1 assay; assay type: functional, cell-based; conditions: PC-3, 24 h; method in brief: as §2
# [6] = Cytotoxicity against human PC3 cells after 48 hrs by WST-1 assay; assay type: functional, cell-based; conditions: PC-3, 48 h; method in brief: as §2
# [7] = Cytotoxicity against human PC3 cells after 72 hrs by WST-1 assay; assay type: functional, cell-based; conditions: PC-3, 72 h; method in brief: as §2
# C2C12 [8] = assay: Cytotoxicity against mouse C2C12 cells after 24 hrs by WST-1 assay; assay type: functional, cell-based; conditions: C2C12, 24 h; method in brief: as §2
# C2C12 [9] = assay: Cytotoxicity against mouse C2C12 cells after 48 hrs by WST-1 assay; assay type: functional, cell-based; conditions: C2C12, 48 h; method in brief: as §2
# C2C12 [10] = assay: Cytotoxicity against mouse C2C12 cells after 72 hrs by WST-1 assay; assay type: functional, cell-based; conditions: C2C12, 72 h; method in brief: as §2
# U2OS [11] = assay: Cytotoxicity against human U2OS cells after 24 hrs by WST-1 assay; assay type: functional, cell-based; method in brief: as §2
# U2OS [12] = assay: Cytotoxicity against human U2OS cells after 48 hrs by WST-1 assay; assay type: functional, cell-based; method in brief: as §2
# U2OS [13] = assay: Cytotoxicity against human U2OS cells after 72 hrs by WST-1 assay; assay type: functional, cell-based; method in brief: as §2
# MCF7 [14] = assay: Cytotoxicity against human MCF7 cells after 24 hrs by WST-1 assay; assay type: functional, cell-based; conditions: MCF7, 24 h; method in brief: as §2
# MCF7 [15] = assay: Cytotoxicity against human MCF7 cells after 72 hrs by WST-1 assay; assay type: functional, cell-based; conditions: MCF7, 72 h; method in brief: as §2
# [16] = Cytotoxicity against human MIAPaCa2 cells after 24 hrs by WST-1 assay; assay type: functional, cell-based; conditions: MIA PaCa-2, 24 h; method in brief: as §2
# [17] = Cytotoxicity against human MIAPaCa2 cells after 48 hrs by WST-1 assay; assay type: functional, cell-based; conditions: MIA PaCa-2, 48 h; method in brief: as §2
# [18] = Cytotoxicity against human MIAPaCa2 cells after 72 hrs by WST-1 assay; assay type: functional, cell-based; conditions: MIA PaCa-2, 72 h; method in brief: as §2
# HT-29 [19] = assay: Cytotoxicity against human HT-29 cells after 24 hrs by WST-1 assay; assay type: functional, cell-based; conditions: HT-29, 24 h; method in brief: as §2
# HT-29 [20] = assay: Cytotoxicity against human HT-29 cells after 72 hrs by WST-1 assay; assay type: functional, cell-based; conditions: HT-29, 72 h; method in brief: as §2
# [21] = Cytotoxicity against rat peritoneal cells assessed as reduction in cell viability at 40 uM after 24 hrs by WST-1 assay; assay type: cell-based
# Rattus norvegicus [22] = species: Rattus norvegicus; assay: Induction of LPS-induced NO production in rat peritoneal cells at 40 uM after 24 hrs using DAR-2 probe by fluorescence assay; assay type: functional, cell-based
# Method in brief: (§3)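 Rat peritoneal cells were treated with conjugates at 0.01–100.0 μM for 24 h. NO production was compared with untreated cells. LPS (100 pg·mL−1) and trilobolide (0.1 μM) were included as references. Data are mean ± SEM of three independent experiments, n = 6.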
# PC-3 [23] = assay: Induction of LPS-induced NO production in human PC3 cells at 40 uM after 24 hrs using DAR-2 probe by fluorescence assay; assay type: functional, cell-based
# Method in brief: (§4)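 NO in living cells (PC-3, LNCaP, MCF-7, U-2 OS) was imaged by fluorescence microscopy with the NO-specific red-emitting probe DAR-2 after compound stimulation.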
# LNCaP [24] = assay: Induction of LPS-induced NO production in human LNCAP cells at 40 uM after 24 hrs using DAR-2 probe by fluorescence assay; assay type: functional, cell-based; method in brief: as §4
# MCF7 [25] = assay: Induction of LPS-induced NO production in human MCF7 cells at 40 uM after 24 hrs using DAR-2 probe by fluorescence assay; assay type: functional, cell-based; method in brief: as §4
# Rattus norvegicus [26] = species: Rattus norvegicus; assay: Induction of LPS-induced NO production in rat peritoneal cells after 24 hrs using DAR-2 probe by fluorescence assay; assay type: functional, cell-based
# Rattus norvegicus [27] = species: Rattus norvegicus; assay: Induction of LPS-induced NO production in rat peritoneal cells at 1 to 10 uM after 24 hrs using DAR-2 probe by fluorescence assay; assay type: functional, cell-based; method in brief: as §3
# U2OS [28] = assay: Cellular uptake in human U2OS cells at 1 uM after 20 mins by fluorescence microscopy; assay type: ADME, cell-based
# Method in brief: (§5)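 Uptake into living cells was followed by fluorescence microscopy at 10, 20 and 40 min and at 1, 3, 5 and 24 h. Green-emitting Bodipy conjugates were given at 1 μM. A Bodipy dye-only stain served as control for dye-driven localisation.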
# MCF7 [29] = assay: Cellular uptake in human MCF7 cells at 1 uM after 20 mins by fluorescence microscopy; assay type: ADME, cell-based; conditions: mcf7, 20 min; method in brief: as §5
# HeLa = assay: Cellular uptake in human HeLa cells at 1 uM after 20 mins by fluorescence microscopy; assay type: ADME, cell-based; method in brief: as §5
# A549 = assay: Cellular uptake in human A549 cells at 1 uM after 20 mins by fluorescence microscopy; assay type: ADME, cell-based; conditions: a549, 20 min; method in brief: as §5
# C2C12 [30] = assay: Cellular uptake in mouse C2C12 cells at 1 uM after 20 mins by fluorescence microscopy; assay type: ADME, cell-based; conditions: c2c12, 20 min; method in brief: as §5
# [31] = Cellular uptake in HEK293T cells at 1 uM after 20 mins by fluorescence microscopy; assay type: ADME, cell-based; conditions: human, hek-293t; method in brief: as §5
# U2OS [32] = assay: Cellular uptake in human U2OS cells at 1 uM after 40 mins to 24 hrs by fluorescence microscopy; assay type: ADME, cell-based; method in brief: as §5
# [33] = Cellular uptake in human PC3 cells at 1 uM after 40 mins to 24 hrs by fluorescence microscopy; assay type: ADME, cell-based; conditions: pc-3, 1 µM; method in brief: as §5
# [34] = Cellular uptake in human MIAPaCa2 cells at 1 uM after 40 mins to 24 hrs by fluorescence microscopy; assay type: ADME, cell-based; conditions: mia paca-2, 1 µM; method in brief: as §5
# U2OS [35] = assay: Cellular uptake in human U2OS cells at 1 uM after 10 to 20 mins by fluorescence microscopy; assay type: ADME, cell-based; method in brief: as §5
# U2OS [36] = assay: Cellular uptake in human U2OS cells at 2 uM after 0.5 to 24 hrs by fluorescence microscopy; assay type: ADME, cell-based
# Method in brief: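 U-2 OS live cells were imaged by fluorescence microscopy across a range of conjugate concentrations and time points from 0.5 to 24 h. The intracellular signal plateau was then assessed.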
# [37] = Cellular uptake in Endoplasmic reticulum of human U2OS cells at 1 uM after 1 hr by fluorescence microscopy; assay type: ADME, cell-based
# Method in brief: (§6)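 Live-cell fluorescence microscopy of cells exposed to Bodipy-labelled conjugates at 1 μM for 1 h. ER was co-stained with ER-Tracker Blue-White DPX (100 nM, 20 min) to check colocalisation. A Bodipy dye-only stain served as control.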
# [38] = Cellular uptake in Endoplasmic reticulum of human PC3 cells at 1 uM after 1 hr by fluorescence microscopy; assay type: ADME, cell-based; conditions: pc-3, 1 h; method in brief: as §6
# [39] = Cellular uptake in Endoplasmic reticulum of human LNCAP cells at 1 uM after 1 hr by fluorescence microscopy; assay type: ADME, cell-based; method in brief: as §6
# U2OS [40] = assay: Induction of mitochondria fragmentation in human U2OS cells at 1 uM after 10 to 40 mins by fluorescence microscopy; assay type: functional, cell-based; method in brief: as §1
smiles,measurement,setting,value
C/C=C(/C)C(=O)O[C@@H]1C[C@H]2C(=C1C)[C@@H]1OC(=O)[C@@](C)(O)[C@@]1(O)[C@@H](OC(=O)CCOCCOCCOCCOCCn1cc(COc3ccc(C4=C5C=CC=[N+]5[B-](F)(F)n5cccc54)cc3)nn1)C[C@]2(C)OC(C)=O,Activity,PC-3 [1],Active
same,IC50,LNCaP [2],7.4 µM
same,IC50,LNCaP [3],0.4 µM
same,IC50,LNCaP [4],20.5 µM
same,IC50,[5],2.5 µM
same,IC50,[6],3.1 µM
same,IC50,[7],4.1 µM
same,IC50,C2C12 [8],8 µM
same,IC50,C2C12 [9],6.5 µM
same,IC50,C2C12 [10],14.3 µM
same,IC50,U2OS [11],> 50 µM
same,IC50,U2OS [12],5.4 µM
same,IC50,U2OS [13],9.1 µM
same,IC50,MCF7 [14],7.4 µM
same,IC50,MCF7 [15],6 µM
same,IC50,[16],> 50 µM
same,IC50,[17],9.9 µM
same,IC50,[18],6.5 µM
same,IC50,HT-29 [19],> 50 µM
same,IC50,HT-29 [20],> 50 µM
same,Activity,[21],Non-toxic
same,Activity,Rattus norvegicus [22],Active
same,Activity,PC-3 [23],Active
same,Activity,LNCaP [24],Active
same,Activity,MCF7 [25],Active
same,Activity,Rattus norvegicus [26],Dose-dependent effect
same,Activity,Rattus norvegicus [27],Active
same,Drug uptake,U2OS [28],Active
same,Drug uptake,MCF7 [29],Active
same,Drug uptake,HeLa,Active
same,Drug uptake,A549,Active
same,Drug uptake,C2C12 [30],Active
same,Drug uptake,[31],Active
same,Drug uptake,U2OS [32],Not Active
same,Drug uptake,[33],Active
same,Drug uptake,[34],Active
same,Drug uptake,U2OS [35],Active
same,Drug uptake,U2OS [36],Active
same,Drug uptake,[37],Active
same,Drug uptake,[38],Active
same,Drug uptake,[39],Active
same,Activity,U2OS [40],Active
C/C=C(/C)C(=O)O[C@@H]1C[C@H]2C(=C1C)[C@@H]1OC(=O)[C@@](C)(O)[C@@]1(O)[C@@H](OC(=O)CCCCn1cc(COc3ccc(C4=C5C=CC=[N+]5[B-](F)(F)n5cccc54)cc3)nn1)C[C@]2(C)OC(C)=O,Activity,PC-3 [1],Active
same,IC50,LNCaP [2],12.7 µM
same,IC50,LNCaP [3],9.7 µM
same,IC50,LNCaP [4],> 50 µM
same,IC50,[5],4.2 µM
same,IC50,[6],4.6 µM
same,IC50,[7],3.8 µM
same,IC50,C2C12 [8],> 50 µM
same,IC50,C2C12 [9],7.5 µM
same,IC50,C2C12 [10],15.1 µM
same,IC50,U2OS [11],25.6 µM
same,IC50,U2OS [12],13.2 µM
same,IC50,U2OS [13],9.1 µM
same,IC50,MCF7 [14],> 50 µM
same,IC50,MCF7 [15],10.8 µM
same,IC50,[16],> 50 µM
same,IC50,[17],43.5 µM
same,IC50,[18],38.3 µM
same,IC50,HT-29 [19],> 50 µM
same,IC50,HT-29 [20],> 50 µM
same,Activity,[21],20%
same,Activity,Rattus norvegicus [22],Active
same,Activity,PC-3 [23],Active
same,Activity,LNCaP [24],Active
same,Activity,MCF7 [25],Active
same,Activity,Rattus norvegicus [26],Dose-dependent effect
same,Activity,Rattus norvegicus [27],Active
same,Drug uptake,U2OS [28],Active
same,Drug uptake,MCF7 [29],Active
same,Drug uptake,HeLa,Active
same,Drug uptake,A549,Active
same,Drug uptake,C2C12 [30],Active
same,Drug uptake,[31],Active
same,Drug uptake,U2OS [32],Not Active
same,Drug uptake,[33],Active
same,Drug uptake,[34],Active
same,Drug uptake,U2OS [35],Active
same,Drug uptake,U2OS [36],Active
same,Drug uptake,[37],Active
same,Drug uptake,[38],Active
same,Drug uptake,[39],Active
same,Activity,U2OS [40],Active

# From ChEMBL document CHEMBL3352255, “Tailor-made fluorescent trilobolide to study its biological relevance” (J Med Chem, 2014)
